Laboratory results published in ChEMBL document CHEMBL2021849, “Synergistic TRAIL sensitizers from Barleria alluaudii and Diospyros maritima” (J Nat Prod, 2012).

What was measured:
ACHN [1] = test: Ratio of EC50 for human ACHN cells to EC50 for human ACHN cells in presence of 40 ng/ml TRAIL; type: functional
Procedure, shortened: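 Synergy taken as the ratio of the two EC50 values read from ACHN cell death curves, one run without TRAIL and one with 40 ng/mL TRAIL. Treatment lasted 20–24 h.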

ACHN [2] = test: Cytotoxicity against human ACHN cells assessed as cell death after 20 to 24 hrs by XTT assay; type: functional, cell-based
ACHN [3] = test: Cytotoxicity against human ACHN cells assessed as cell death after 20 to 24 hrs by XTT assay in presence of 40 ng/ml TRAIL; type: functional, cell-based

| SMILES | Ratio EC50 (ACHN [1]) | EC50 (ACHN [2]) | EC50 (ACHN [3]) |
| --- | --- | --- | --- |
| CC(C)=CC[C@]12O[C@H]1C(=O)c1ccccc1C2=O | 2.4 | 39.7 µM | 16.7 µM |
| CC(C)=CC[C@]12O[C@H]1C(=O)c1cccc(O)c1C2=O | 1.4 | 6.4 µM | 4.7 µM |
| C[C@@H]1CC(=O)c2c(O)cccc2[C@@H]1O |  | > 60 µM | > 60 µM |
| CC1=CC(=O)c2c(ccc(C(C)c3ccc4c(c3O)C(=O)C=C(C)C4=O)c2O)C1=O |  | > 30 µM | > 30 µM |
| CC1=CC(=O)c2c(ccc(-c3ccc4c(c3O)C(=O)C=C(C)C4=O)c2O)C1=O [ELLIPTINONE] | 3.5 | 13.2 µM | 3.8 µM |
| CC1=CC(=O)c2c(O)ccc(-c3ccc(O)c4c3C(=O)C(C)=CC4=O)c2C1=O [MARITINONE] | 3.8 | 5.8 µM | 1.5 µM |
| CC1=CC(=O)c2c(O)cccc2C1=O [PLUMBAGIN] | 2 | 7.3 µM | 3.7 µM |
| Cc1ccc2c(c1)C(=O)c1ccccc1C2=O [TECTOQUINONE] |  | > 50 µM | > 50 µM |
